The source of these data is ChEMBL document CHEMBL1144035, “Synthesis, cytostatic and anti-HCV activity of 6-(N-substituted aminomethyl)-, 6-(O-substituted hydroxymethyl)- and 6-(S-substituted sulfanylmethyl)purine nucleosides” (Bioorg Med Chem, 2008).

Activity calls are given as the source filed them. The calls are words filed in the database; no cut-off is given here.

The test system of test [1] is CCRF-CEM. Description: Cytostatic activity in human CCRF-CEM cells assessed as inhibition of cell growth after 72 hrs. It is filed as functional, cell-based. An outline of the steps:
(§1)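 Cultures from ATCC lines: mouse leukaemia L1210 (CCL 219), human promyelocytic leukaemia HL60 (CCL 240) and human T-lymphoblastoid CCRF-CEM (CCL 119). Growth inhibition was estimated from the cell count in a haematological analyzer (haemocytometer).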

For test [2], the system named is HL-60. Description: Cytostatic activity in human HL60 cells assessed as inhibition of cell growth after 72 hrs. The format is functional, cell-based. The conditions noted are these: for IC50: HL-60, 72 h. An outline of the steps:
as §1

The test system of another test is Hepatitis C virus. Description: Antiviral activity against Hepatitis C virus 1b after 3 days. The format is functional, organism-based, Hepacivirus hominis. The conditions noted are these: genotype 1b, 72 h.
A short description of test [3]: Cytotoxicity against human Huh7 cells after 3 days by MTT method. The format is functional. Conditions: Huh-7, 72 h. An outline of the steps: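 Cellular toxicity was read by MTT in Huh-7 cells carrying the con-1 HCV replicon, in duplicate (N = 2).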
A general note: Tetrazolium assays rely on reduction of a dye to a coloured formazan, in cell work by metabolically active cells.

Another test concerns HeLa. As to the kind of experiment: Cytostatic activity in human HeLa S3 cells assessed as inhibition of cell growth after 48 hrs by XTT assay. It is filed as functional, cell-based.
The test system of another test is MT4. Description: Cytotoxicity against human MT4 cells after 4 days. The format is functional. Conditions: MT4, 96 h. The method, boiled down:
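Cellular toxicity was measured in MT-4 cells, N = 2.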

Another test concerns L1210. Description: Cytostatic activity in mouse L1210 cells assessed as inhibition of cell growth after 72 hrs. It is filed as functional, cell-based. Conditions: for IC50: L1210, 72 h. An outline of the steps: as §1
Test [4] concerns CCRF-CEM. Description: Cytostatic activity in human CCRF-CEM cells assessed as inhibition of cell growth after 72 hrs by XTT assay. The format is functional, cell-based.
Test [5] has as its system HL-60. As to the kind of experiment: Cytostatic activity in human HL60 cells assessed as inhibition of cell growth after 72 hrs by XTT assay. Conditions: HL-60, 72 h. It is filed as functional, cell-based.
Test [6] has as its system HL-60. Description: Cell cycle arrest in human HL60 cells by accumulation at G1 phase after 72 hrs by flow cytometry. The format is functional, cell-based. In general terms: Flow cytometry measures light scatter and fluorescence of single cells or particles in a stream.
In test [7] the test system is HL-60. Description: Cell cycle arrest in human HL60 cells by depletion of cells at S phase after 72 hrs by flow cytometry. It is filed as functional, cell-based.

With `OCCSCc1ncnc2c1ncn2[C@@H]1O[C@H](CO)[C@@H](O)[C@H]1O`, the result in the test with CCRF-CEM [1], in the test with HL-60 [2], with HeLa and in the test with L1210 was inactive. In addition, the EC50 in the test on Hepatitis C virus turned out to be 46 µM. Further, the 50% cytotoxic concentration (CC50) (in test [3]; in the test with MT4) was greater than 100 µM each time.

Turning to `CSCc1ncnc2c1ncn2[C@@H]1O[C@H](CO)[C@@H](O)[C@H]1O`, the IC50 in the test with CCRF-CEM [1] was 15 µM; with HL-60 [2] it was 13.4 µM; in the test on CCRF-CEM [4], 3.2 µM; with HL-60 [5], 5 µM; in the test with L1210 it was greater than 30 µM. This molecule also had an EC50 with Hepatitis C virus of 10 µM. Moreover, the values for the half-maximal cytotoxic concentration (CC50) (in [3]; with MT4) were greater than 100 µM and 32 µM, respectively. Further, the outcome with HeLa was inactive.

Turning to `OC[C@H]1O[C@@H](n2cnc3c(Cn4cccn4)ncnc32)[C@H](O)[C@@H]1O`, the outcome in the test on CCRF-CEM [1], in the test on HL-60 [2], in the test with HeLa and in the test with L1210 was inactive. Besides, in the test with Hepatitis C virus, it took 62 µM to reach a half-maximal effect (EC50). Moreover, the CC50 in test [3] is greater than 250 µM; in the test with MT4 it was 48 µM.

Consider `OCCN(CCO)Cc1ncnc2c1ncn2[C@@H]1O[C@H](CO)[C@@H](O)[C@H]1O`, for which the outcome in the test with HL-60 [6] and with HL-60 [7] was Active. Further, the half-maximal inhibitory concentration (IC50) in the test with CCRF-CEM [1] was 6.7 µM; with HL-60 [2] it was 14.7 µM; with CCRF-CEM [4], 3.72 µM; in the test on HL-60 [5], 4.37 µM; in the test with L1210, 14.3 µM. Moreover, in the test on Hepatitis C virus, a half-maximal response (EC50) required 15 µM. In [3], this molecule returned a CC50 of 10 µM. Also, in the test on HeLa, the result was inactive.

`OC[C@H]1O[C@@H](n2cnc3c(CSc4ccccn4)ncnc32)[C@H](O)[C@@H]1O`: the outcome in the test on CCRF-CEM [1], in the test on HL-60 [2], in the test on HeLa and in the test with L1210 was inactive. In the test on Hepatitis C virus, the concentration giving a half-maximal response (EC50) came out at 44 µM. Further, the cytotoxic concentration (CC50) (in test [3]; with MT4) was greater than 100 µM throughout.

For the molecule `CC(=O)NNCc1ncnc2c1ncn2[C@@H]1O[C@H](CO)[C@@H](O)[C@H]1O`, the concentration for half-maximal inhibition (IC50) in the test on CCRF-CEM [1] is 18 µM; with HL-60 [2], 6.6 µM; in the test on CCRF-CEM [4] it was 10.3 µM; in the test with HL-60 [5] it was 11.4 µM. In the test with Hepatitis C virus, this molecule returned a 50% effective concentration (EC50) of 65 µM. In test [3], this molecule gave a CC50 greater than 250 µM. In addition, the outcome in the test with HeLa and in the test on L1210 was inactive.

`OC[C@H]1O[C@@H](n2cnc3c(Cn4ccc5ccccc54)ncnc32)[C@H](O)[C@@H]1O`: the IC50 with CCRF-CEM [1] was found to be 3.4 µM; with HL-60 [2], 5.7 µM; with CCRF-CEM [4], 1.96 µM; in the test on HL-60 [5], 9.1 µM. Further, in the test on Hepatitis C virus, the EC50 is 7.6 µM. The cytotoxic concentration (CC50) was greater than 250 µM in test [3] and 45 µM with MT4. Further, the result in the test on HeLa and with L1210 was inactive.

In the case of `O=C(O)CSCc1ncnc2c1ncn2[C@@H]1O[C@H](CO)[C@@H](O)[C@H]1O`, the outcome with CCRF-CEM [1], in the test on HL-60 [2], with HeLa and in the test with L1210 was inactive. Also, in the test with Hepatitis C virus, the EC50 is greater than 100 µM. The molecule further registered a CC50 in test [3] greater than 100 µM.

`OC[C@H]1O[C@@H](n2cnc3c(CSc4nc5ccccc5s4)ncnc32)[C@H](O)[C@@H]1O`: the outcome in the test on CCRF-CEM [1], in the test on HL-60 [2], in the test on HeLa and in the test with L1210 was inactive. In the test on Hepatitis C virus, the EC50 was greater than 100 µM. The molecule further registered a cytotoxic concentration (CC50) in test [3] greater than 100 µM.

Consider `O=c1ccccn1Cc1ncnc2c1ncn2[C@@H]1O[C@H](CO)[C@@H](O)[C@H]1O`, for which the outcome with CCRF-CEM [1], with HL-60 [2], with HeLa and in the test with L1210 was inactive. For the same molecule, the response in the test on Hepatitis C virus was half-maximal at 91 µM (EC50). Besides, the half-maximal cytotoxic concentration (CC50) in test [3] is greater than 100 µM.

In the case of `OC[C@H]1O[C@@H](n2cnc3c(CS)ncnc32)C[C@@H]1O`, the outcome in the test with CCRF-CEM [1], in the test on HL-60 [2], in the test on HeLa and in the test with L1210 was inactive. The molecule further showed an EC50 in the test with Hepatitis C virus of 20 µM. The molecule further displayed a CC50 in test [3] of 41 µM.

On to `CC(=O)N(Cc1ncnc2c1ncn2[C@H]1C[C@H](O)[C@@H](CO)O1)C1CCCCC1`, for which the result with CCRF-CEM [1], in the test with HL-60 [2], in the test with HeLa and in the test on L1210 was inactive. The same molecule came in with an EC50 with Hepatitis C virus of 20 µM. Also, the CC50 (in [3]; with MT4) was greater than 100 µM throughout.

On to `CC(=O)N(C)Cc1ncnc2c1ncn2[C@@H]1O[C@H](CO)[C@@H](O)[C@H]1O`, for which the outcome in the test with CCRF-CEM [1], in the test on HL-60 [2], in the test on HeLa and with L1210 was inactive. The EC50 in the test with Hepatitis C virus is greater than 100 µM. Further, in [3], the half-maximal cytotoxic concentration (CC50) is greater than 100 µM.

Turning to `COCc1ncnc2c1ncn2[C@@H]1O[C@H](CO)[C@@H](O)[C@H]1O`, the outcome in the test on HL-60 [6] and with HL-60 [7] was Active. For the same molecule, the IC50 in the test on CCRF-CEM [1] worked out at 6 µM; in the test on HL-60 [2], 13 µM; with CCRF-CEM [4], 1.14 µM; with HL-60 [5], 1.68 µM. Moreover, the EC50 with Hepatitis C virus was 13 µM. This molecule showed a cytotoxic concentration (CC50) in test [3] greater than 100 µM. Moreover, the result with HeLa and in the test with L1210 was inactive.

Regarding `O=c1ccn(Cc2ncnc3c2ncn3[C@@H]2O[C@H](CO)[C@@H](O)[C@H]2O)cc1`, the outcome in the test with CCRF-CEM [1], in the test on HL-60 [2], with HeLa and in the test with L1210 was inactive. Also, the 50% effective concentration (EC50) with Hepatitis C virus was greater than 100 µM. This molecule had a 50% cytotoxic concentration (CC50) in test [3] greater than 100 µM.

For `CC(=O)N(Cc1ccccc1)Cc1ncnc2c1ncn2[C@@H]1O[C@H](CO)[C@@H](O)[C@H]1O`, the result in the test on CCRF-CEM [1], with HL-60 [2], in the test on HeLa and with L1210 was inactive. The molecule further registered a 50% effective concentration (EC50) in the test on Hepatitis C virus greater than 100 µM. The same molecule came in with a CC50 in [3] greater than 100 µM.

Take `CN(Cc1ccccc1)Cc1ncnc2c1ncn2[C@@H]1O[C@H](CO)[C@@H](O)[C@H]1O`: the IC50 with CCRF-CEM [1] amounted to 20.3 µM; in the test with HL-60 [2] it was 5.6 µM; in the test on HL-60 [5], 2.4 µM; with L1210, 4.8 µM. In the test on Hepatitis C virus, this molecule yielded a 50% effective concentration (EC50) of 9 µM. This molecule gave a CC50 in test [3] of 9 µM. Moreover, the outcome with HeLa was inactive.

`OC[C@H]1O[C@@H](n2cnc3c(CN4CCSC4)ncnc32)[C@H](O)[C@@H]1O`: the 50% inhibitory concentration (IC50) in the test on CCRF-CEM [1] was 19.6 µM; in the test on HL-60 [2], 5.2 µM; with HL-60 [5], 3.12 µM; in the test on L1210, 7.8 µM. Also, in the test with Hepatitis C virus, the EC50 was determined as 7 µM. In test [3], this molecule came in with a CC50 of 21 µM. Also, the result in the test on HeLa was inactive.

On to `OC[C@H]1O[C@@H](n2cnc3c(COc4ccccn4)ncnc32)[C@H](O)[C@@H]1O`, for which the 50% inhibitory concentration (IC50) in the test on CCRF-CEM [1] was determined as 16.6 µM; with HL-60 [2], 12 µM; in the test with CCRF-CEM [4], 10.8 µM; in the test on HL-60 [5], 14.3 µM. The molecule further displayed a 50% effective concentration (EC50) with Hepatitis C virus greater than 250 µM. Moreover, the CC50 in [3] is greater than 250 µM. Moreover, the result in the test on HeLa and with L1210 was inactive.

Regarding `OC[C@H]1O[C@@H](n2cnc3c(CS)ncnc32)[C@H](O)[C@@H]1O`, the outcome in the test on CCRF-CEM [1], in the test with HeLa and in the test with L1210 was inactive. In addition, the results for the half-maximal inhibitory concentration (IC50) in the test on HL-60 [2] and in the test with HL-60 [5] were 3.5 µM and 1.2 µM, respectively. Further, in the test on Hepatitis C virus, the EC50 came to 39 µM. Further, in test [3], the half-maximal cytotoxic concentration (CC50) is 54 µM.

The EC50 is the concentration needed to bring the measured effect to its halfway point. High values mean a need for much substance, low ones an effect from little substance. Usually CC50 stands for the concentration that lowers cell viability or growth by half. Lower therefore signals harm at low concentration. What is called IC50 is the point on the concentration scale where inhibition reaches its midpoint.
